sPLA2-III inh: Inhibits HGIII-sPLA2 liposome hydrolysis, primary screen. 370,000 compounds, 0.56% hits. Q9NZ20. inhibition, % at 12.2 µM. QFRET BODIPY PC-A2 liposome hydrolysis, fluorescence;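 active means inhibition above mean plus 3 SD of compounds lying within the high and low control bounds, cut at about 19% in these data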;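 further: 0% = median of test compound wells and 100% = no enzyme DMSO wells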
Arr AP2 block: inhibitors of human beta-arrestin and AP2 interaction; FITC-arrestin peptide / GST-AP2 beads, flow cytometry; AP2 beta2 appendage carries R879A mutation; inhibition, % at 10 µM; 340,000 compounds, 0.31% hits;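 active means inhibition above a set limit, near 3 SD of compounds lacking own fluorescence, cut at about 54% in these data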;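 further: plate controls were DMSO wells for no effect and 5 µM unlabelled arrestin peptide for full effect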
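test system = AP2 appendage R879A on GSH beads | buffer or medium = PBS plus Tween 20 (0.05%) and BSA (0.1%) | incubation = 12 min plus 1 h, RT | detection = bead flow cytometry, FITC channel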
proCasp7 act: counter-screen for procaspase-3 activators: activators of human procaspase-7; 330,000 compounds, 0.093% hits; AID 463210; P55210; activation, % at 8.5 µM; recombinant procaspase-7, Ac-DEVD-pNA absorbance 405 nm; D23A/D198A/D206A triple mutant, cannot self-cleave; scale: DMSO 0, 5 µM enzyme 100;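 active means percent activation above the screen-wide mean plus 3 SD, cut at about 25% in these data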
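Material: Procaspase-7 triple mutant (PC-7 D3A) | Quantity: 2 µM procaspase-7 mutant as dispensed | Reagent: DEVD-pNA substrate | Times: 1 h preincubation, 2 h reaction | Technique: 405 nm absorbance of p-nitroaniline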
PLCb3 inh: PLC-beta3 (human) inhibition, primary screen; Q01970; Purified PLC-beta3, fluorogenic substrate, fluorescence; inhibition, % at 12.2 µM; 370,000 compounds, 0.18% hits; in the data active means inhibition above about 11%;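 further: 0% = median of compound wells on plate and 100% = full blocker control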
proCasp3 act: activates human procaspase-3; 330,000 compounds, 0.11% hits; activation, % at 8.5 µM; P42574; recombinant procaspase-3 D3A, Ac-DEVD-pNA absorbance 405 nm;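 active means activation above the mean of all tested compounds plus 3 SD, cut at about 21% in these data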;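 further: 0% = DMSO alone and 100% = DMSO wells spiked with extra 5 µM PC-3 D3A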
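Test system: Procaspase-3 D3A mutant; medium: Zinc-free HEPES/NaCl buffer with 0.01% Triton X-100 at pH 7.4; reagent: DEVD-pNA substrate; doses: one concentration, 8.5 µM nominal, 0.8% DMSO; times: 1 h preincubation plus 2 h reaction at 25 °C; signal: Epi-absorbance at 405 nm of released p-nitroaniline, 0 and 120 min; replicates: singlicate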
PLC-gamma1 inh: inhibitors of human phospholipase C gamma1. purified PLC-gamma1, fluorogenic substrate, fluorescence. 370,000 compounds, 0.84% hits. inhibition, % at 12.2 µM; in the data active means inhibition above about 9.5%
hGIII sPLA2 conf: human GIII-sPLA2 inhibition, confirmation; shares compounds with sPLA2-III inh; recombinant hGIII-sPLA2, BODIPY PC-A2 QFRET fluorescence; inhibition, % at 12.2 µM; 2,000 compounds, 34% hits; AID 743280;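 active means mean inhibition across triplicates above the hit cutoff set in the earlier primary screen, cut at about 19% in these data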;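 further: 0% = enzyme with DMSO and 100% = DMSO wells lacking enzyme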
535nm interf: optically interferes with 535nm fluorescence in sPLA2 counter-screen; shares compounds with sPLA2-III inh; 2,000 compounds, 8.5% hits; inhibition, % at 12.2 µM; AID 743282; BODIPY FL product fluorescence interference, QFRET;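 active means average inhibition above the solvent-only control mean plus 3 SD, cut at about 6% in these data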;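 further: 0% = DMSO with substrate plus product and 100% = DMSO with substrate alone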
BODIPY interf DR: interferes with 535nm fluorescence in dose response counter-screen; shares compounds with sPLA2-III inh; BODIPY FL product fluorescence interference, cell-free; IC50, µM; 240 tested, under 10 active; AID 743455;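 active means IC50 at or below 10 µM; inactive means IC50 above 10 µM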
Numbers without * were called inactive. Shown are actives, neighbours in structure and some others; about 1.9% of the full set was active somewhere.

COc1ccc(C(=O)NC(=S)Nc2ccc(N3CCN(C(C)=O)CC3)cc2)cc1[N+](=O)[O-] was read as sPLA2-III inh 21*, Arr AP2 block -8, proCasp7 act -12, PLCb3 inh -5, proCasp3 act -17, PLC-gamma1 inh -2, hGIII sPLA2 conf 10 and 535nm interf -18.
Cc1ccccc1N1CCN(C(=S)c2ccccc2)CC1 was read as sPLA2-III inh 21*, Arr AP2 block 25, proCasp7 act -4, PLCb3 inh -3, proCasp3 act 6, PLC-gamma1 inh -2, hGIII sPLA2 conf 10 and 535nm interf -3.
For COc1cccc(-c2nc(-c3ccccc3)c3ccc(Cl)cc3n2)c1 the results were sPLA2-III inh 20*, PLCb3 inh 1, PLC-gamma1 inh 5, hGIII sPLA2 conf -3 and 535nm interf -6.
Screening CSc1ccc(C2=CC(=O)C[C@H](c3ccc(Cl)cc3)C2)cc1 returned sPLA2-III inh 3, Arr AP2 block 36, proCasp7 act 2, PLCb3 inh -58, proCasp3 act 2 and PLC-gamma1 inh -35.
Screening Cc1ccc(C)c(-n2c(-c3ccco3)n[nH]c2=S)c1 returned sPLA2-III inh 21*, Arr AP2 block -3, proCasp7 act -4, PLCb3 inh -1, proCasp3 act -14, PLC-gamma1 inh -1, hGIII sPLA2 conf 21* and 535nm interf 3.
`Cc1ccc(S(=O)(=O)N(C)CCCC(=O)Nc2ccncc2)cc1` gave sPLA2-III inh -2, Arr AP2 block 1, proCasp7 act -1, PLCb3 inh 5, proCasp3 act 11 and PLC-gamma1 inh 0.
For CCOC(=O)[C@]12CCC=C1N(Cc1cccc3ccccc13)C(=O)[C@H](CC(=O)NCCCCc1ccccc1)C2 the results were sPLA2-III inh -20, PLCb3 inh -4 and PLC-gamma1 inh -3.
Screening CN(C)c1cccc2c1C(=O)c1ccccc1C2=O returned sPLA2-III inh 25*, Arr AP2 block 49, proCasp7 act -12, PLCb3 inh -4, proCasp3 act -8, PLC-gamma1 inh 7, hGIII sPLA2 conf 33* and 535nm interf 6.6*.
COc1ccc(/C=N\NC(=S)SCN2C(=O)C3CCC(C)(C2=O)C3(C)C)cc1 (stereo not given) was read as sPLA2-III inh 10, Arr AP2 block 0, proCasp7 act -19, PLCb3 inh -1, proCasp3 act -13 and PLC-gamma1 inh -2.
`CCn1c(COC(=O)CNC(=O)c2ccccc2F)nc2cc(S(=O)(=O)N(C)C)ccc21` gave sPLA2-III inh 6, Arr AP2 block 26, proCasp7 act 8, PLCb3 inh -9, proCasp3 act 8 and PLC-gamma1 inh -2.
For CCOC(=O)C(NC(=O)Nc1ccc(Cl)cn1)(Oc1ccc(F)cc1)C(F)(F)F (stereo not given) the results were sPLA2-III inh 25*, Arr AP2 block -2, proCasp7 act -4, PLCb3 inh 0, proCasp3 act 7, PLC-gamma1 inh -9, hGIII sPLA2 conf -1 and 535nm interf -8.
O=S(=O)(Nc1ccc2cn[nH]c2c1)c1ccc(Cl)s1 was read as sPLA2-III inh -20, Arr AP2 block -1, proCasp7 act -8, PLCb3 inh -8, proCasp3 act 3 and PLC-gamma1 inh 0.
Screening CCOC(=O)C(NC(=O)c1ccccc1)(Nc1cccc(C)n1)C(F)(F)F (stereo not given) returned sPLA2-III inh -4, Arr AP2 block 6, proCasp7 act -1, PLCb3 inh 1, proCasp3 act 0 and PLC-gamma1 inh 2.
N=C1C=CC(=C(c2ccc(N)cc2)c2ccc(N)cc2)C=C1 was read as sPLA2-III inh 21*, Arr AP2 block 23, PLCb3 inh -20, PLC-gamma1 inh -11, hGIII sPLA2 conf 17 and 535nm interf -1.
CCn1c(NC(=S)Nc2ccccc2)nc2ccccc21 was read as sPLA2-III inh 23*, Arr AP2 block 24, proCasp7 act -3, PLCb3 inh -6, proCasp3 act -15, PLC-gamma1 inh -4, hGIII sPLA2 conf 24* and 535nm interf 3.
Cc1cccc(Cl)c1OCCCn1ccnc1 was read as sPLA2-III inh -4, Arr AP2 block 8, proCasp7 act 1, PLCb3 inh -6, proCasp3 act 2 and PLC-gamma1 inh 3.
Screening N#Cc1ccc(-c2csc(NNC(=O)c3ccc(Br)cc3)n2)cc1 returned sPLA2-III inh 46*, Arr AP2 block -11, proCasp7 act 1, PLCb3 inh -21, proCasp3 act -3, PLC-gamma1 inh -9, hGIII sPLA2 conf 36* and 535nm interf 11*.
`CCOC(=O)Cc1nc(N2CCN(C=O)CC2)c2c(C)c(C(=O)OCC)sc2n1` gave sPLA2-III inh -7, PLCb3 inh -17 and PLC-gamma1 inh -13.
Screening FC(F)Sc1nc2ccccc2[nH]1 returned sPLA2-III inh 25*, Arr AP2 block -20, proCasp7 act -8, PLCb3 inh -5, proCasp3 act -6, PLC-gamma1 inh 2, hGIII sPLA2 conf 15 and 535nm interf -3.
COc1cccc(Nc2nc(C(N)C(C)C)cs2)n1 (stereo not given) was read as sPLA2-III inh 28*, PLCb3 inh 2, PLC-gamma1 inh 2, hGIII sPLA2 conf 10 and 535nm interf -13.
For Cc1ccc(S(=O)(=O)N2CCCC(C(=O)NCCc3ccc(Cl)cc3)C2)cc1 (stereo not given) the results were sPLA2-III inh 0, PLCb3 inh 1 and PLC-gamma1 inh 0.
`O=C(O)c1ccc(NC2=C/C(=N/S(=O)(=O)c3cccs3)c3ccccc3C2=O)cc1` gave sPLA2-III inh -5, PLCb3 inh 7 and PLC-gamma1 inh 8.
